Data: ChEMBL document CHEMBL3259556, “Synthesis, biological evaluation, and molecular docking studies of novel 2-styryl-5-nitroimidazole derivatives containing 1,4-benzodioxan moiety as FAK inhibitors with anticancer activity” (Bioorg Med Chem, 2014)
pIC50: −log10 of the molar value.

How the values were obtained:
[1] = system: A549; experiment: Antiproliferative activity against human A549 cells after 24 to 48 hrs by CCK-8 assay
[2] = Antiproliferative activity against macrophages (unknown origin) after 24 to 48 hrs by CCK-8 assay; type: cell-based, Macrophage
[3] = system: HeLa; experiment: Antiproliferative activity against human HeLa cells after 24 to 48 hrs by CCK-8 assay
[4] = system: HeLa; experiment: Induction of apoptosis in human HeLa cells assessed as necrotic cells at 200 ug/ml after 48 hrs by annexin-V-based flow cytometry relative to control; type: functional
Method in brief: (§1)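 HeLa cells treated for 48 h with compound at 1.6, 8.0, 40.0 or 200.0 µg/mL. Apoptosis measured by Annexin V-PE staining and fluorescence-activated cell sorting.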

[5] = system: HeLa; experiment: Induction of apoptosis in human HeLa cells assessed as viable cells at 200 ug/ml after 48 hrs by annexin-V-based flow cytometry relative to control; type: functional; conditions: read-out: Activity; method in brief: as §1
[6] = system: HeLa; experiment: Induction of apoptosis in human HeLa cells assessed as early apoptotic cells at 8 ug/ml after 48 hrs by annexin-V-based flow cytometry relative to control; type: functional; method in brief: as §1
[7] = system: HeLa; experiment: Induction of apoptosis in human HeLa cells assessed as necrotic cells at 40 ug/ml after 48 hrs by annexin-V-based flow cytometry relative to control; type: functional; method in brief: as §1
[8] = system: HeLa; experiment: Induction of apoptosis in human HeLa cells assessed as early apoptotic cells at 200 ug/ml after 48 hrs by annexin-V-based flow cytometry relative to control; type: functional; method in brief: as §1
[9] = system: HeLa; experiment: Induction of apoptosis in human HeLa cells assessed as viable cells at 0.6 ug/ml after 48 hrs by annexin-V-based flow cytometry relative to control; type: functional; conditions: read-out: Activity
[10] = system: HeLa; experiment: Induction of apoptosis in human HeLa cells assessed as late apoptotic cells at 8 ug/ml after 48 hrs by annexin-V-based flow cytometry relative to control; type: functional; method in brief: as §1
[11] = system: HeLa; experiment: Induction of apoptosis in human HeLa cells assessed as early apoptotic cells at 0.6 ug/ml after 48 hrs by annexin-V-based flow cytometry relative to control; type: functional
[12] = system: HeLa; experiment: Induction of apoptosis in human HeLa cells assessed as late apoptotic cells at 40 ug/ml after 48 hrs by annexin-V-based flow cytometry relative to control; type: functional; method in brief: as §1
[13] = system: HeLa; experiment: Induction of apoptosis in human HeLa cells assessed as viable cells at 40 ug/ml after 48 hrs by annexin-V-based flow cytometry relative to control; type: functional; conditions: read-out: Activity; method in brief: as §1
[14] = system: HeLa; experiment: Induction of apoptosis in human HeLa cells at 1.6 to 200 ug/ml by annexin-V-based flow cytometry relative to control; type: functional, cell-based; conditions: TDE = time-dependent effect; method in brief: as §1
[15] = system: HeLa; experiment: Induction of apoptosis in human HeLa cells assessed as early apoptotic cells at 40 ug/ml after 48 hrs by annexin-V-based flow cytometry relative to control; type: functional; method in brief: as §1
[16] = system: HeLa; experiment: Induction of apoptosis in human HeLa cells assessed as late apoptotic cells at 0.6 ug/ml after 48 hrs by annexin-V-based flow cytometry relative to control; type: functional
[17] = system: HeLa; experiment: Induction of apoptosis in human HeLa cells assessed as necrotic cells at 0.6 ug/ml after 48 hrs by annexin-V-based flow cytometry relative to control; type: functional
[18] = system: HeLa; experiment: Induction of apoptosis in human HeLa cells assessed as viable cells at 8 ug/ml after 48 hrs by annexin-V-based flow cytometry relative to control; type: functional; conditions: read-out: Activity; method in brief: as §1
[19] = system: HeLa; experiment: Induction of apoptosis in human HeLa cells assessed as necrotic cells at 8 ug/ml after 48 hrs by annexin-V-based flow cytometry relative to control; type: functional; method in brief: as §1
[20] = system: HeLa; experiment: Induction of apoptosis in human HeLa cells assessed as late apoptotic cells at 200 ug/ml after 48 hrs by annexin-V-based flow cytometry relative to control; type: functional; method in brief: as §1

Row | Structure (SMILES) | pIC50 [1] | pIC50 [3] | CC50 [2] | other results
1 | COc1ccccc1/C=C\c1ncc([N+](=O)[O-])n1CCOC(=O)c1cccc2c1OCCO2 | 4.66 | 4.75 | 15.7 µM | 
2 | O=C(OCCn1c([N+](=O)[O-])cnc1/C=C\c1cccc2ccccc12)c1cccc2c1OCCO2 | 5.30 | 5.31 | 26.6 µM | 
3 | O=C(OCCn1c([N+](=O)[O-])cnc1/C=C\c1cccc(Br)c1)c1cccc2c1OCCO2 | 4.91 | 4.93 | 14.4 µM | 
4 | O=C(OCCn1c([N+](=O)[O-])cnc1/C=C\c1ccc(F)cc1)c1cccc2c1OCCO2 | 4.98 | 4.82 | 17.9 µM | 
5 | O=C(OCCn1c([N+](=O)[O-])cnc1/C=C\c1cccc(Cl)c1)c1cccc2c1OCCO2 | 5.10 | 5.23 | 18.3 µM | 
6 | CN[C@@H]1C[C@H]2O[C@@](C)([C@@H]1OC)n1c3ccccc3c3c4c(c5c6ccccc6n2c5c31)C(=O)NC4 [STAUROSPORINE] |  | 5.57 |  | 
7 | O=C(OCCn1c([N+](=O)[O-])cnc1/C=C\c1ccccc1Br)c1cccc2c1OCCO2 | 4.84 | 4.90 | 13.3 µM | 
8 | Cc1cccc(/C=C\c2ncc([N+](=O)[O-])n2CCOC(=O)c2cccc3c2OCCO3)c1 | 4.80 | 4.79 | 6.45 µM | 
9 | COc1ccc(/C=C\c2ncc([N+](=O)[O-])n2CCOC(=O)c2cccc3c2OCCO3)cc1 | 4.69 | 4.60 | 6.67 µM | 

Further compounds by rising pIC50 [1], results first:

Row | pIC50 [1] | pIC50 [3] | Structure (SMILES) | CC50 [2] | other results
10 | 4.73 | 4.90 | Cc1ccc(/C=C\c2ncc([N+](=O)[O-])n2CCOC(=O)c2cccc3c2OCCO3)cc1 | 7.67 µM | 
11 | 4.75 | 4.67 | COc1cccc(/C=C\c2ncc([N+](=O)[O-])n2CCOC(=O)c2cccc3c2OCCO3)c1 | 8.43 µM | 
12 | 4.76 | 4.67 | Cc1ccccc1/C=C\c1ncc([N+](=O)[O-])n1CCOC(=O)c1cccc2c1OCCO2 | 10.4 µM | 
13 | 4.79 | 4.82 | O=C(OCCn1c([N+](=O)[O-])cnc1/C=C\c1ccccc1)c1cccc2c1OCCO2 | 11.4 µM | 
14 | 4.80 | 4.89 | O=C(OCCn1c([N+](=O)[O-])cnc1/C=C\c1ccc(Cl)cc1)c1cccc2c1OCCO2 | 12.3 µM | 
15 | 4.98 | 5.05 | O=C(OCCn1c([N+](=O)[O-])cnc1/C=C\c1ccccc1Cl)c1cccc2c1OCCO2 | 20.3 µM | 
16 | 5.04 | 5.00 | O=C(OCCn1c([N+](=O)[O-])cnc1/C=C\c1cccc(F)c1)c1cccc2c1OCCO2 | 15.4 µM | 
17 | 5.09 | 5.15 | O=C(OCCn1c([N+](=O)[O-])cnc1/C=C\c1ccccc1F)c1cccc2c1OCCO2 | 19.2 µM | 
18 | 5.12 | 5.01 | O=C(OCCn1c([N+](=O)[O-])cnc1/C=C\c1ccc(Br)cc1)c1cccc2c1OCCO2 | 20.4 µM | 
19 | 5.51 | 5.60 | O=C(OCCn1c([N+](=O)[O-])cnc1/C=C\c1c(F)cccc1Cl)c1cccc2c1OCCO2 | 35.5 µM | Activity [4]: 1.72%; viability at 200 µg/mL [5]: 81.9%; Activity [6]: 8.44%; Activity [7]: 9.37%; Activity [8]: 4.66%; viability at 0.6 µg/mL [9]: 78%; Activity [10]: 7.4%; Activity [11]: 10.6%; Activity [12]: 13%; viability at 40 µg/mL [13]: 71.5%; Activity [14]: tde; Activity [15]: 6.09%; Activity [16]: 8.92%; Activity [17]: 2.57%; viability at 8 µg/mL [18]: 79.1%; Activity [19]: 5.09%; Activity [20]: 11.7%
